The source made the active and inactive calls. The rule behind the calls is not given here. Residues, ends and D or L forms follow the SMILES beside them. *: point of attachment. BODIPY(FL) = CC1=CC(C)=[N+]2C1=Cc1ccc(CCC(=O)*)n1[B-]2(F)F; Propyl(3-PMe3+) = C[P+](C)(C)CCC*; CH2CH2P(+)Me3 = C[P+](C)(C)CC*
Tests used:
[1] = Drug uptake in nucleus of human MCF7 cells at 20 uM after 3 hrs by DAPI/rhodamine phalloidin staining-based fluorescence microscopic method; format: ADME, subcellular; conditions: mcf7, 3 h
How it was run: (§1)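 Peptides labelled at the N-terminus with BODIPY-Fl; MCF7 cells incubated with 20 μM labelled peptide by a modified literature protocol. Imaged by fluorescence microscopy with DAPI for nuclei and rhodamine phalloidin for cytoskeleton. Green, blue and red images were merged to localise the peptide. Free BODIPY ligand served as a control for green signal.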

[2] = Drug uptake in golgi apparatus of human MCF7 cells at 20 uM after 3 hrs by DAPI/rhodamine phalloidin staining-based fluorescence microscopic method; format: ADME, subcellular; conditions: mcf7, 3 h; how it was run: as §1
[3] = system: MCF7; experiment: Binding affinity to actin in human MCF7 cells at 20 uM after 3 hrs by DAPI/rhodamine phalloidin staining-based fluorescence microscopic method; format: cell-based
How it was run: (§2)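 MCF7 cells incubated with 20 μM BODIPY-Fl-labelled peptides (label coupled at the N-terminus) using a slightly modified literature protocol. Nuclei counterstained with DAPI and actin cytoskeleton with rhodamine phalloidin. Imaged by fluorescence microscopy; green, blue and red channels merged to localise peptide. Free BODIPY ligand served as control for green signal.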

[4] = Drug uptake in cytoplasm of human MCF7 cells at 20 uM after 3 hrs by DAPI/rhodamine phalloidin staining-based fluorescence microscopic method; format: ADME, subcellular; conditions: mcf7, 3 h; how it was run: as §1
[5] = Cytotoxicity against HEK293 cells assessed as cell viability at 256 uM after 24 hrs by Alamar blue assay relative to control; format: cell-based; conditions: human, read-out: Activity
How it was run: (§3)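 HEK 293 cells exposed to peptides (TFA salts, C-terminal amide, free N-terminus) at 256 and 512 μM; viability as percent, run in triplicate, reported as mean ± SEM.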

[6] = Hemolytic activity in horse erythrocytes at 512 uM after 1 hr relative to control; format: ADME, cell-based, Equus caballus, Erythrocyte; conditions: read-out: Activity
How it was run: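 Horse erythrocytes exposed to peptides (TFA salts, C-terminal amide, free N-terminus) at 512 μM; haemolysis as percent, triplicate determinations, reported as mean ± SEM.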

[7] = Cytotoxicity against HEK293 cells assessed as cell viability at 512 uM after 24 hrs by Alamar blue assay relative to control; format: cell-based; conditions: human, read-out: Activity; how it was run: as §3
[8] = system: Escherichia coli; experiment: Antibacterial activity against extended-spectrum beta-lactamases producing Escherichia coli clinical strain 64771 after overnight incubation by microbroth dilution assay; format: functional
[9] = Drug uptake in membrane containing structure of human MCF7 cells at 20 uM after 3 hrs by DAPI/rhodamine phalloidin staining-based fluorescence microscopic method; format: ADME, cell membranes; conditions: mcf7, 3 h; how it was run: as §2

Compound	Drug uptake [1]	Activity [3]	Drug uptake [4]	further results
CC1=CC(C)=[N+]2C1=Cc1ccc(CCC(=O)N[C@@H](CSCC[P+](C)(C)C)C(=O)N[C@@H](Cc3ccccc3)C(=O)N[C@@H](Cc3ccccc3)C(=O)N[C@@H](CSCC[P+](C)(C)C)C(=O)N[C@@H](Cc3ccccc3)C(=O)N[C@@H](Cc3ccccc3)C(=O)N[C@@H](CSCC[P+](C)(C)C)C(=O)N[C@@H](Cc3ccccc3)C(=O)N[C@@H](Cc3ccccc3)C(=O)N[C@@H](CSCC[P+](C)(C)C)C(N)=O)n1[B-]2(F)F.O=C([O-])C(F)(F)F.O=C([O-])C(F)(F)F.O=C([O-])C(F)(F)F.O=C([O-])C(F)(F)F ({BODIPY(FL)}-C(CH2CH2P(+)Me3)FFC(CH2CH2P(+)Me3)FFC(CH2CH2P(+)Me3)FFC(CH2CH2P(+)Me3)-NH2)	Active			Drug uptake [2]: Active
CC1=CC(C)=[N+]2C1=Cc1ccc(CCC(=O)N[C@@H](CSCCC[P+](C)(C)C)C(=O)N[C@@H](Cc3ccccc3)C(=O)N[C@@H](Cc3ccccc3)C(=O)N[C@@H](CSCCC[P+](C)(C)C)C(=O)N[C@@H](Cc3ccccc3)C(=O)N[C@@H](Cc3ccccc3)C(=O)N[C@@H](CSCCC[P+](C)(C)C)C(=O)N[C@@H](Cc3ccccc3)C(=O)N[C@@H](Cc3ccccc3)C(=O)N[C@@H](CSCCC[P+](C)(C)C)C(N)=O)n1[B-]2(F)F.O=C([O-])C(F)(F)F.O=C([O-])C(F)(F)F.O=C([O-])C(F)(F)F.O=C([O-])C(F)(F)F ({BODIPY(FL)}-C(Propyl(3-PMe3+))FFC(Propyl(3-PMe3+))FFC(Propyl(3-PMe3+))FFC(Propyl(3-PMe3+))-NH2)	Active	Active		
CC[C@H](C)[C@H](NC(=O)[C@H](Cc1c[nH]c2ccccc12)NC(=O)[C@H](CSCC[P+](C)(C)C)NC(=O)[C@H](Cc1c[nH]c2ccccc12)NC(=O)[C@H](Cc1c[nH]c2ccccc12)NC(=O)[C@H](CSCCC[P+](C)(C)C)NC(=O)[C@H](CSCC[P+](C)(C)C)NC(=O)CCc1ccc2n1[B-](F)(F)[N+]1=C(C)C=C(C)C1=C2)C(=O)N[C@@H](CSCCC[P+](C)(C)C)C(=O)N[C@@H](Cc1c[nH]c2ccccc12)C(N)=O.O=C([O-])C(F)(F)F.O=C([O-])C(F)(F)F.O=C([O-])C(F)(F)F.O=C([O-])C(F)(F)F ({BODIPY(FL)}-C(CH2CH2P(+)Me3)C(Propyl(3-PMe3+))WWC(CH2CH2P(+)Me3)WIC(Propyl(3-PMe3+))W-NH2)	Not Active	Active	Active	
CC[C@H](C)[C@H](NC(=O)[C@H](Cc1c[nH]c2ccccc12)NC(=O)[C@H](CSCCC[P+](C)(C)C)NC(=O)[C@H](Cc1c[nH]c2ccccc12)NC(=O)[C@H](Cc1c[nH]c2ccccc12)NC(=O)[C@H](CSCCC[P+](C)(C)C)NC(=O)[C@H](CSCCC[P+](C)(C)C)NC(=O)CCC1=[N+]2C(=Cc3c(C)cc(C)n3[B-]2(F)F)C=C1)C(=O)N[C@@H](CSCCC[P+](C)(C)C)C(=O)N[C@@H](Cc1c[nH]c2ccccc12)C(N)=O.O=C([O-])C(F)(F)F.O=C([O-])C(F)(F)F.O=C([O-])C(F)(F)F.O=C([O-])C(F)(F)F ({BODIPY(FL)}-C(Propyl(3-PMe3+))C(Propyl(3-PMe3+))WWC(Propyl(3-PMe3+))WIC(Propyl(3-PMe3+))W-NH2)	Not Active	Active	Active	
H-KRWWKWIRW-NH2				viability at 24 h, 256 µM [5]: 2%; hemolysis at 1 h, 512 µM [6]: 14.3%; viability at 24 h, 512 µM [7]: 0%; MIC [8]: 1.5 µM
CC[C@H](C)[C@H](NC(=O)[C@H](Cc1c[nH]c2ccccc12)NC(=O)[C@H](CSCC[P+](C)(C)C)NC(=O)[C@H](Cc1c[nH]c2ccccc12)NC(=O)[C@H](Cc1c[nH]c2ccccc12)NC(=O)[C@H](CSCC[P+](C)(C)C)NC(=O)[C@H](CSCC[P+](C)(C)C)NC(=O)CCc1ccc2n1[B-](F)(F)[N+]1=C(C)C=C(C)C1=C2)C(=O)N[C@@H](CSCC[P+](C)(C)C)C(=O)N[C@@H](Cc1c[nH]c2ccccc12)C(N)=O.O=C([O-])C(F)(F)F.O=C([O-])C(F)(F)F.O=C([O-])C(F)(F)F.O=C([O-])C(F)(F)F ({BODIPY(FL)}-C(CH2CH2P(+)Me3)C(CH2CH2P(+)Me3)WWC(CH2CH2P(+)Me3)WIC(CH2CH2P(+)Me3)W-NH2)				Drug uptake [9]: Active

Reference: ChEMBL document CHEMBL4257516, “Synthesis and cellular penetration properties of new phosphonium based cationic amphiphilic peptides” (Medchemcomm, 2018)
